The values that follow come from ChEMBL document CHEMBL1123064, “[1,4]Benzoxazine-2,3-diones as antiallergic agents” (J Med Chem, 1985).

Assay [1] concerns Rattus norvegicus. As to the kind of experiment: Inhibition of antigen-induced […] at a dose of 25 mg/kg in passive cutaneous anaphylaxis in the male Sprague-Dawley rats. Format: functional. In short, it runs like this:
(§1)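 IgE antiserum was raised in male Sprague-Dawley rats with im ovalbumin/aluminum hydroxide plus ip B. pertussis. Naive rats were sensitized intradermally at dorsal sites (antiserum 1:20). After 48 h, groups of four received oral compound or vehicle (1% methylcellulose). 10 min later, iv challenge with 4 mg ovalbumin in 1% Evans blue; blued wheal areas measured at 30 min; Student's t test.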

The species entered for assay [2] is Rattus norvegicus. In words: Concentration required to inhibit antigen-induced release of histamine (AIR) by 50% from passively sensitized rat mast cells. The class given is functional, cell-based. Particulars: read-out: I50. In short, it runs like this: (§2)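 Washed rat mast cells, passively sensitized in vitro with rat anti-ovalbumin serum, washed again, then challenged with ovalbumin; histamine release measured. Compounds dissolved in Me2SO (final 0.17%). I50 read from concentration-dependent inhibition; number of experiments in parentheses. DSCG positive control in every experiment.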

For assay [3], the system named is Rattus norvegicus. As to the kind of experiment: Effective dose against passive cutaneous anaphylaxis in rat when administered perorally. The class given is functional. As to conditions: po. In short, it runs like this: as §1
For assay [4], the system named is Rattus norvegicus. In words: Effective dose against passive cutaneous anaphylaxis when administered perorally. The class given is functional. Particulars: po. In a few lines: as §1
The subject of assay [5] is Rattus norvegicus. In words: Percent Inhibition of antigen-induced release of histamine at a dose of 50 mg/kg in passive cutaneous anaphylaxis in the male Sprague-Dawley rats. Format: functional. In a few lines:
as §1

Assay [6] is filed under the species Rattus norvegicus. As to the kind of experiment: Concentration required to inhibit antigen-induced release of histamine (AIR) by 50% from passively sensitized rat mast cells at p<0.01. Format: functional, cell-based. Particulars: Mast cell, read-out: I50. In short, it runs like this: as §2
The test system of assay [7] is Rattus norvegicus. In words: Inhibition of antigen-induced release of histamine at a dose of 50 mg/kg in passive cutaneous anaphylaxis in the male Sprague-Dawley rats. Format: functional. In short, it runs like this:
as §1

Assay [8] relates to Rattus norvegicus. In words: Effective dose against passive anaphylaxis in rat when administered intraperitoneally. Format: functional. As to conditions: ip.
Assay [9] relates to Rattus norvegicus. As to the kind of experiment: Effective dose against passive cutaneous anaphylaxis in rat when administered intraperitoneally. The class given is functional. As to conditions: ip.

By inhibition in vivo is commonly meant the share of the control response that was lost under treatment. A higher inhibition in vivo goes with a strong effect. As to `O=c1[nH]c2cc(Cl)ccc2oc1=O`, 25 mg/kg produced 14% inhibition in vivo in the assay with Rattus norvegicus [1].

`COc1ccc2oc(=O)c(=O)[nH]c2c1` registered an inhibition in vivo at 25 mg/kg in the assay on Rattus norvegicus [1] of 21%. In addition, the IC50 in the assay listed under Rattus norvegicus [2] turned out to be 15 µM.

The ED50 is the dose at which the effect has come halfway, by size or by number of responders. High values mean a need for a large dose, low ones an effect at a small dose. In the assay on Rattus norvegicus [1], `O=c1[nH]c2cc3[nH]c(=O)c(=O)oc3cc2oc1=O` returned an inhibition in vivo at 25 mg/kg of 13%. In the assay filed under Rattus norvegicus [2], the IC50 worked out at 3 µM. The ED50 with Rattus norvegicus [3] was more than 125 mg/kg.

`O=c1[nH]c2cc(C(F)(F)F)ccc2oc1=O` had an inhibition in vivo at 25 mg/kg in the assay with Rattus norvegicus [1] of 20%. Also, the IC50 in the assay listed under Rattus norvegicus [2] worked out at 100 µM.

`O=c1[nH]c2cc3oc(=O)c(=O)[nH]c3cc2oc1=O` registered an inhibition in vivo at 25 mg/kg in the assay with Rattus norvegicus [1] of 0%. Besides, the IC50 in the assay filed under Rattus norvegicus [2] amounted to 1.2 µM. Further, the ED50 with Rattus norvegicus [3] is more than 125 mg/kg.

The molecule `C=CCc1cc(OC)c2oc(=O)c(=O)[nH]c2c1` yielded a median effective dose (ED50) in the assay with Rattus norvegicus [4] of 7 mg/kg. In the assay with Rattus norvegicus [1], the inhibition in vivo at 25 mg/kg was determined as 77%. The IC50 in the assay listed under Rattus norvegicus [2] stood at 10 µM.

`O=c1[nH]c2cc3ccccc3cc2oc1=O` gave an inhibition in vivo at 25 mg/kg in the assay on Rattus norvegicus [1] of 11%. In the assay with Rattus norvegicus [5], this molecule came in with an inhibition in vivo at 50 mg/kg of 45%. For the same molecule, the IC50 in the assay listed under Rattus norvegicus [6] stood at 45 µM.

The molecule `O=c1[nH]c2cc3c(cc2oc1=O)CCCC3` showed an inhibition in vivo at 25 mg/kg in the assay with Rattus norvegicus [1] of 15%. Besides, the IC50 in the assay listed under Rattus norvegicus [2] was 10 µM. For the same molecule, in the assay with Rattus norvegicus [3], the ED50 was 96 mg/kg.

Turning to `COc1ccc2[nH]c(=O)c(=O)oc2c1`, in the assay on Rattus norvegicus [1], the inhibition in vivo at 25 mg/kg came out at 33%. Also, in the assay filed under Rattus norvegicus [2], the IC50 worked out at 28 µM.

`COC(=O)c1cc(OC)c2oc(=O)c(=O)[nH]c2c1` displayed an inhibition in vivo at 25 mg/kg in the assay with Rattus norvegicus [1] of 35%. In the assay listed under Rattus norvegicus [2], the IC50 is 3.4 µM.

In the case of `COc1cc2[nH]c(=O)c(=O)oc2cc1OC`, testing at 25 mg/kg with Rattus norvegicus [1] gave an inhibition in vivo of 45%. Also, the inhibition in vivo at 50 mg/kg in the assay with Rattus norvegicus [5] was found to be 100%. Further, the IC50 in the assay listed under Rattus norvegicus [2] amounted to 30 µM. The molecule also registered an ED50 in the assay on Rattus norvegicus [3] of 20 mg/kg.

Turning to `CCOC(=O)C(=O)Nc1ccc2oc(=O)c(=O)[nH]c2c1`, the IC50 in the assay filed under Rattus norvegicus [2] is 60 µM.

`Cc1ccc2[nH]c(=O)c(=O)oc2c1` yielded an inhibition in vivo at 50 mg/kg in the assay on Rattus norvegicus [5] of 97%. In the assay listed under Rattus norvegicus [2], the IC50 came out at 32 µM.

Molecule `COc1cccc2[nH]c(=O)c(=O)oc12` registered an inhibition in vivo at 25 mg/kg in the assay on Rattus norvegicus [1] of 88%. For the same molecule, the inhibition in vivo at 50 mg/kg in the assay with Rattus norvegicus [5] is 89%. Also, the IC50 in the assay listed under Rattus norvegicus [2] is 7 µM. This molecule registered an ED50 in the assay with Rattus norvegicus [3] of 14 mg/kg.

`CCOC(=O)c1ccc2oc(=O)c(=O)[nH]c2c1` came in with an inhibition in vivo at 25 mg/kg in the assay with Rattus norvegicus [1] of 0%. Also, the IC50 in the assay filed under Rattus norvegicus [2] is 10 µM.

With `O=c1[nH]c2ccccc2oc1=O`, testing at 50 mg/kg in the assay on Rattus norvegicus [5] gave an inhibition in vivo of 70%. In the assay listed under Rattus norvegicus [2], the IC50 worked out at 42 µM.

The molecule `O=c1[nH]c2c(ccc3ccccc32)oc1=O` yielded an inhibition in vivo at 50 mg/kg in the assay with Rattus norvegicus [5] of 18%. For the same molecule, the IC50 in the assay filed under Rattus norvegicus [2] is less than 100 µM.

With `N#Cc1ccc2[nH]c(=O)c(=O)oc2c1`, the IC50 in the assay listed under Rattus norvegicus [2] is 15 µM. In the assay on Rattus norvegicus [7], this molecule had an inhibition in vivo at 50 mg/kg of 14%. The same molecule registered an ED50 in the assay with Rattus norvegicus [8] of 23 mg/kg.

For the molecule `O=c1[nH]c2cc([N+](=O)[O-])ccc2oc1=O`, the inhibition in vivo at 50 mg/kg in the assay with Rattus norvegicus [5] worked out at 91%; in the assay with Rattus norvegicus [7], 24%. Further, the IC50 in the assay filed under Rattus norvegicus [2] came to 0.8 µM.

`O=C(O)c1ccc2[nH]c(=O)c(=O)oc2c1` displayed an inhibition in vivo at 25 mg/kg with Rattus norvegicus [1] of 7%. The inhibition in vivo at 50 mg/kg in the assay on Rattus norvegicus [5] worked out at 83%. In addition, the IC50 in the assay filed under Rattus norvegicus [2] stood at 16 µM.

As for `O=c1[nH]c2ccc(O)cc2oc1=O`, the IC50 in the assay filed under Rattus norvegicus [2] was determined as 170 µM.

On to `O=C([O-])c1cc(=O)c2c(OCC(O)COc3cccc4oc(C(=O)[O-])cc(=O)c34)cccc2o1.[Na+].[Na+]` [CROMOLYN SODIUM], for which the IC50 in the assay listed under Rattus norvegicus [2] amounted to 4.5 µM. The molecule further gave a median effective dose (ED50) in the assay on Rattus norvegicus [9] of 6 mg/kg.
